This note sets out measurements from ChEMBL document CHEMBL4257453, “Identification of karanjin isolated from the Indian beech tree as a potent CYP1 enzyme inhibitor with cellular efficacy via screening of a natural product repository” (Medchemcomm, 2018).

One series concerns the target Cytochrome P450 2C19 (Homo sapiens, UniProt P33261). Kind of series: Inhibition of human recombinant CYP2C19 expressed in HEK293 cells using 3-cyano-7-ethoxycoumarin substrate substrate preincubated for 30 mins followed by substrate addition and measured after 60 mins by fluorescence assay relative to control. The format is ADME, cell-based. In outline:
(§1)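 HEK293 cells adapted to suspension and transiently transfected with pcDNA3.1 plasmids carrying the individual CYP; 100×10^3 cells per well in triplicate. […] Fluorogenic substrate is then added at 5 μM and fluorescence read for 60 min.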

A further series has as its target CYP2C19 (Homo sapiens, UniProt P33261). Kind of series: Inhibition of recombinant human CYP2C19 expressed in baker's yeast-derived microsomes (Sacchrosomes) at 10 uM using 3-cyano-7-ethoxycoumarin substrate by EROD assay relative to control. The format is ADME. Particulars: probe 3-cyano-7-ethoxycoumarin. The method in brief: (§2)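 Yeast microsomes carrying recombinant CYP (Sacchrosomes). […] Substrates per isoform are 7-ethoxyresorufin, 3-cyano-7-ethoxycoumarin, EOMCC or dibenzylfluorescein, read as endpoint fluorescence. Background from compound-only wells without enzyme is subtracted. Independent triplicate runs; α-naphthoflavone positive control.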

The next series deals with T1, Cytochrome P450 1A1 (Homo sapiens, UniProt P04798).
T1 sequence (P04798 whole entry): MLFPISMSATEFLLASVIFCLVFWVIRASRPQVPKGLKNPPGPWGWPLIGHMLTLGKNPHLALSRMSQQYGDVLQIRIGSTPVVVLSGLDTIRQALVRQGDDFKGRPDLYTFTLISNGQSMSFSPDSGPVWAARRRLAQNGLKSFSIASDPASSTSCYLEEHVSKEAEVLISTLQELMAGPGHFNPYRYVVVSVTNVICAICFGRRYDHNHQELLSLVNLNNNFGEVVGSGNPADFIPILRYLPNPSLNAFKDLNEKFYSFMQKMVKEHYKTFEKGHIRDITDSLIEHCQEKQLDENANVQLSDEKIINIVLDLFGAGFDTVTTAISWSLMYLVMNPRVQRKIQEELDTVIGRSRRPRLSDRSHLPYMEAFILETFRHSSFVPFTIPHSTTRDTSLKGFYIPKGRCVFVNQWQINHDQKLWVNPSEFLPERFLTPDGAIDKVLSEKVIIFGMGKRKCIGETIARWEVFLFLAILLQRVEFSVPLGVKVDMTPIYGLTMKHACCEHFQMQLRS
Kind of series: Inhibition of human recombinant CYP1A1 expressed in HEK293 cells using 7-ethoxyresorufin substrate preincubated for 30 mins followed by substrate addition and measured after 60 mins by fluorescence assay relative to control. The format is cell-based. In outline:
as §1

The target in the next series is Cytochrome P450 2C9 (Homo sapiens, UniProt P11712). Kind of series: Inhibition of human recombinant CYP2C9 expressed in HEK293 cells using 3-cyano-7-ethoxycoumarin substrate substrate preincubated for 30 mins followed by substrate addition and measured after 60 mins by fluorescence assay relative to control. In kind it is ADME, cell-based. The method in brief:
as §1

The next series concerns the target Cytochrome P450 2D6 (Homo sapiens, UniProt P10635). Put plainly: Inhibition of human recombinant CYP2D6 expressed in HEK293 cells using 7-ethoxy-methyloxy-3-cyanocoumarin substrate substrate preincubated for 30 mins followed by substrate addition and measured after 60 mins by fluorescence assay relative to control. In kind it is ADME, cell-based. In outline:
as §1

The target in another series is Cytochrome P450 3A4 (Homo sapiens, UniProt P08684). Put plainly: Inhibition of human recombinant CYP3A4 expressed in HEK293 cells using dibenzylfluorescein substrate substrate preincubated for 30 mins followed by substrate addition and measured after 60 mins by fluorescence assay relative to control. In kind it is ADME, cell-based. The method in brief:
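HEK293 cells adapted to suspension and transiently transfected with pcDNA3.1 plasmids carrying the individual CYP; 100×10^3 cells per well in triplicate. Fluorogenic substrate is then added at 5 μM and fluorescence read for 60 min.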

Another series deals with T2, CYP1A2 (Homo sapiens, UniProt P05177).
T2 sequence (P05177 whole entry): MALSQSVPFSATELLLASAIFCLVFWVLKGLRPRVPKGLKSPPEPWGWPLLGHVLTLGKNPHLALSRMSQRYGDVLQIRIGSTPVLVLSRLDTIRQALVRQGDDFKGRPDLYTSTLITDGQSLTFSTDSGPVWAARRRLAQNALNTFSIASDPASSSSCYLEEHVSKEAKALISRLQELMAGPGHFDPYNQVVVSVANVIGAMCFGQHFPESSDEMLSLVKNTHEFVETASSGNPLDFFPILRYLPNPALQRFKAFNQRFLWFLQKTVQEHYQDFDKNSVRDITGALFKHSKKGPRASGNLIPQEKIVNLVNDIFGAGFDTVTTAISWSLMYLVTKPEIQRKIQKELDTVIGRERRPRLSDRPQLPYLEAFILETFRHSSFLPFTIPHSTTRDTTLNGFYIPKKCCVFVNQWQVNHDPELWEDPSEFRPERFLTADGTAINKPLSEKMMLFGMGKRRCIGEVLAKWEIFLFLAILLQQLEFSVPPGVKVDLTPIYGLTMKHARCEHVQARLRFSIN
Put plainly: Inhibition of recombinant human CYP1A2 expressed in baker's yeast-derived microsomes (Sacchrosomes) at 10 uM using 3-cyano-7-ethoxycoumarin substrate by EROD assay relative to control. The format is ADME. The settings on record: probe 3-cyano-7-ethoxycoumarin. The method in brief: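 Yeast microsomes carrying recombinant CYP (Sacchrosomes). Substrates per isoform are 7-ethoxyresorufin, 3-cyano-7-ethoxycoumarin, EOMCC or dibenzylfluorescein, read as endpoint fluorescence. Background from compound-only wells without enzyme is subtracted. Independent triplicate runs; α-naphthoflavone positive control.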

The target in another series is T3, CYP1B1 (Homo sapiens, UniProt Q16678).
T3 sequence (Q16678 whole entry): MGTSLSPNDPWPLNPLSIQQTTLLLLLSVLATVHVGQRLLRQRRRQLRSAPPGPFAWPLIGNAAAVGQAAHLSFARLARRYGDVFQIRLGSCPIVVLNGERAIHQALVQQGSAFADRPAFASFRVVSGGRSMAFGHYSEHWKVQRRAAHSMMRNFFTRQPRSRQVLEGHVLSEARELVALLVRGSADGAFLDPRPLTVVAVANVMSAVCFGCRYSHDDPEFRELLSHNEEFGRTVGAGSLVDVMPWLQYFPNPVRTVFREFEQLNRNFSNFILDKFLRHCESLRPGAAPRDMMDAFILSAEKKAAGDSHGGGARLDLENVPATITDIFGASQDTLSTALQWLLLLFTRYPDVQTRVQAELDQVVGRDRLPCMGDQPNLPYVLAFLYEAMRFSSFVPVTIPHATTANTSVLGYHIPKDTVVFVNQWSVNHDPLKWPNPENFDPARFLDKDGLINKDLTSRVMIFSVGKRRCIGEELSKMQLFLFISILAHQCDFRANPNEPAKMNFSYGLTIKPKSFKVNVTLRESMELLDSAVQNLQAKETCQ
Kind of series: Inhibition of recombinant human CYP1B1 expressed in baker's yeast-derived microsomes (Sacchrosomes) at 10 uM using 7-ethoxyresorufin substrate by EROD assay relative to control. The format is ADME. The settings on record: probe 7-ethoxyresorufin. In outline:
as §2

Another series has as its target T4, Cytochrome P450 1A2 (Homo sapiens, UniProt P05177).
T4 sequence (P05177 whole entry): T2 sequence (P05177 whole entry)
Kind of series: Inhibition of human recombinant CYP1A2 expressed in HEK293 cells using 3-cyano-7-ethoxycoumarin substrate preincubated for 30 mins followed by substrate addition and measured after 60 mins by fluorescence assay relative to control. In kind it is ADME, cell-based. The method in brief: as §1

Another series has as its target CYP3A4 (Homo sapiens, UniProt P08684). Kind of series: Inhibition of recombinant human CYP3A4 expressed in baker's yeast-derived microsomes (Sacchrosomes) at 10 uM using dibenzylfluorescein substrate by EROD assay relative to control. In kind it is ADME. The settings on record: probe dibenzylfluorescein. In outline:
as §2

Cytochrome P450 2C19, sequence (P33261 whole entry): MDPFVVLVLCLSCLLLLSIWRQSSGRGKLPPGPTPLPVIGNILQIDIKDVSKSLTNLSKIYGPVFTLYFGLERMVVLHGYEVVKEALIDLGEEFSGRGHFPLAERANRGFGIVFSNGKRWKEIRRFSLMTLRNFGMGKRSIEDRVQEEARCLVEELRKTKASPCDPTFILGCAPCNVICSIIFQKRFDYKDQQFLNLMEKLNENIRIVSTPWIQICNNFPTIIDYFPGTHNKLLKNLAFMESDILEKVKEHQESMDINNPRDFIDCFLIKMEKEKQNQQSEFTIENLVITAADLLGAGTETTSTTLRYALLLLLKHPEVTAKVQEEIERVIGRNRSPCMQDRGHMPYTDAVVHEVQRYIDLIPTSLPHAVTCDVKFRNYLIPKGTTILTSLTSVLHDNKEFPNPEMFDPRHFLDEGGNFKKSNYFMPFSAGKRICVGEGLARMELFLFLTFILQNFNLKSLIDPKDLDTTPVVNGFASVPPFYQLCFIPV
CYP2C19, sequence (P33261 whole entry, canonical isoform): as the sequence (P33261 whole entry) above
CYP3A4, sequence (P08684 whole entry): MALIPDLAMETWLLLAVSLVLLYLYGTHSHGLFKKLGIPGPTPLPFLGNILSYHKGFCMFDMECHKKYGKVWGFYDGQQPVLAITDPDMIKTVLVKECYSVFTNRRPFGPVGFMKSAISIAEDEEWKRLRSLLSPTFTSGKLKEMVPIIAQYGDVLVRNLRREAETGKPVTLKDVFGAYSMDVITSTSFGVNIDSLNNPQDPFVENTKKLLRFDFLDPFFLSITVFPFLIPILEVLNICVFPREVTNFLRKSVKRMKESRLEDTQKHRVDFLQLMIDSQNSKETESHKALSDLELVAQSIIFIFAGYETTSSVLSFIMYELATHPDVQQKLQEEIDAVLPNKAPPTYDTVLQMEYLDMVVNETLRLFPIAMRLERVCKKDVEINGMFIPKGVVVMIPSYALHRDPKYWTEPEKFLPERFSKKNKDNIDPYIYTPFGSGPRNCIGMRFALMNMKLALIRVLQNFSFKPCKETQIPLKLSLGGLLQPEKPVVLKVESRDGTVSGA
Cytochrome P450 3A4, sequence (P08684 whole entry): as above
Cytochrome P450 2C9, sequence (P11712 whole entry): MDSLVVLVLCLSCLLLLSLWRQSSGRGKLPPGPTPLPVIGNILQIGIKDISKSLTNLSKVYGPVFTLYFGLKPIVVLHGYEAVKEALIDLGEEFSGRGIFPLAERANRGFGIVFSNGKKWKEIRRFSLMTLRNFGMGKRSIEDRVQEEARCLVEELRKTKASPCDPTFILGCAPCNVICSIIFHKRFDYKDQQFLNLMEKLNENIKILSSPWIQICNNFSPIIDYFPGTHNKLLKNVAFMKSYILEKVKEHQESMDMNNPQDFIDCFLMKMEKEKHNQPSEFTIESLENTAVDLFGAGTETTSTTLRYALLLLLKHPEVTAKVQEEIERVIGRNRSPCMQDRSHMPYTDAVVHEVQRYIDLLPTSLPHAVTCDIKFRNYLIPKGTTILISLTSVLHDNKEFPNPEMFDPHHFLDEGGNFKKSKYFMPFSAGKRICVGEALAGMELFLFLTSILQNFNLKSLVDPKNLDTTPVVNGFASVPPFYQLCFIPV
Cytochrome P450 2D6, sequence (P10635 whole entry): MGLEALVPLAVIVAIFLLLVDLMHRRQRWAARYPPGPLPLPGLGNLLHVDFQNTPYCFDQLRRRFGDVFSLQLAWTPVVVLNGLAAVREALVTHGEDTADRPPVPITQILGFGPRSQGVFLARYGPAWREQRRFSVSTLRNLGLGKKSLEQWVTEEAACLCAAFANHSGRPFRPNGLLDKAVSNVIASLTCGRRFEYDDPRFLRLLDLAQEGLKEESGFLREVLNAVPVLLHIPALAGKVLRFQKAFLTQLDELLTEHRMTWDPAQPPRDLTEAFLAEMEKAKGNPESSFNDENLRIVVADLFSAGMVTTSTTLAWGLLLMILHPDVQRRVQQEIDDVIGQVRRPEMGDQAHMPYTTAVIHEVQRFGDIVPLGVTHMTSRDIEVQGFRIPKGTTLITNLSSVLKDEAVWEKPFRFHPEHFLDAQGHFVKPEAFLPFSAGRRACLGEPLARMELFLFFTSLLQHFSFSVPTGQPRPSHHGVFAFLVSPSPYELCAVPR

Take `COc1c2ccoc2cc2oc(=O)ccc12` [BERGAPTEN]: the half-maximal inhibitory concentration (IC50) – broadly, the midpoint of a concentration-inhibition curve – on Cytochrome P450 2C19 is over 10 µM; at Cytochrome P450 1A1, 0.08 µM; at Cytochrome P450 2C9 it was over 10 µM; on Cytochrome P450 2D6, over 10 µM; on Cytochrome P450 3A4, over 10 µM; at Cytochrome P450 1A2 it was 0.09 µM. Moreover, the inhibition (in general, the change of the read-out against control, counted positive when it falls) at 10 µM was 5% at CYP2C19, 73% on CYP1A2, 20% on CYP1B1 and 3% on CYP3A4. Also, the inhibitory constant (Ki) at Cytochrome P450 1A1 and at Cytochrome P450 1A2 was 0.06 µM each time.
Turning to `COc1c2ccoc2c(OC)c2oc(=O)ccc12` [ISOPIMPINELLIN], the IC50 is over 10 µM at Cytochrome P450 2C19; 0.02 µM at Cytochrome P450 1A1; over 10 µM on Cytochrome P450 2C9; over 10 µM at Cytochrome P450 2D6; over 10 µM on Cytochrome P450 3A4; 0.04 µM at Cytochrome P450 1A2. The inhibition at 10 µM on CYP2C19 stood at 0%; on CYP1A2 it was 62%; at CYP1B1, 55%; on CYP3A4, 0%. The Ki (usually a measure of affinity in units of concentration, obtained from inhibition or displacement) on Cytochrome P450 1A1 was determined as 0.012 µM; at Cytochrome P450 1A2 it was 0.028 µM.
